Values after ≈ are worked out from the molar mass of the structure shown.
Key:
Assay type in all cases: functional
Clostridioides difficile [1] = assay: Antimicrobial activity against Clostridium difficile isolate 37 by agar dilution method
How it was run: (§1)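 MIC by CLSI reference agar dilution for anaerobes, with endpoints read per M11-A7 and C. difficile […] as control. Rifaximin was dissolved in methanol, diluted in 0.1 M phosphate buffer pH 7.4 plus 0.45% SDS, and tested at 0.0009–256 μg/ml. Rifampin was dissolved in methanol, diluted in water, and tested at 0.00001–256 μg/ml.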

Clostridioides difficile [2] = assay: Antimicrobial activity against Clostridium difficile isolate 38 by agar dilution method
How it was run: (§2)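 CLSI reference agar dilution method for anaerobes, with endpoints read per guideline M11-A7. Rifaximin was dissolved in methanol, diluted in 0.1 M phosphate buffer (pH 7.4) with 0.45% SDS, and tested at 0.0009–256 μg/ml. Rifampin was dissolved in methanol, diluted in water, and tested at 0.00001–256 μg/ml. C. difficile ATCC […] served as control. Isolates were typed by HindIII REA.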

Clostridioides difficile [3] = assay: Antimicrobial activity against Clostridium difficile isolate 40 by agar dilution method; how it was run: as §2
Clostridioides difficile [4] = assay: Antimicrobial activity against Clostridium difficile isolate 42 by agar dilution method; how it was run: as §2
Clostridioides difficile [5] = assay: Antimicrobial activity against Clostridium difficile isolate 43 by agar dilution method; how it was run: as §2
Clostridioides difficile [6] = assay: Antimicrobial activity against Clostridium difficile isolate 46 by agar dilution method; how it was run: as §2
Clostridioides difficile [7] = assay: Antimicrobial activity against Clostridium difficile isolate 47 by agar dilution method; how it was run: as §2
Clostridioides difficile [8] = assay: Antimicrobial activity against Clostridium difficile isolate 48 by agar dilution method; how it was run: as §2
Clostridioides difficile [9] = assay: Antimicrobial activity against Clostridium difficile isolate 52 by agar dilution method; how it was run: as §2
Clostridioides difficile [10] = assay: Antimicrobial activity against Clostridium difficile isolate 57 by agar dilution method; how it was run: as §2
Clostridioides difficile [11] = assay: Antimicrobial activity against Clostridium difficile isolate 59 by agar dilution method; how it was run: as §2
Clostridioides difficile [12] = assay: Antimicrobial activity against Clostridium difficile isolate 60 by agar dilution method; how it was run: as §2
Clostridioides difficile [13] = assay: Antimicrobial activity against Clostridium difficile isolate 61 by agar dilution method; how it was run: as §2
Clostridioides difficile [14] = assay: Antimicrobial activity against rifaximin-resistant Clostridium difficile isolate 65 expressing RpoB H502N and R505K mutants by agar dilution method
How it was run: as §1, with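 “MICs were found” for “MIC”, “by the” for “by”, “dilution method” for “dilution”, “with” for “plus”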

Clostridioides difficile [15] = assay: Antimicrobial activity against Clostridium difficile isolate 69 by agar dilution method
How it was run: (§3)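 CLSI reference agar dilution for anaerobes, with endpoints read per guideline M11-A7. Rifaximin was dissolved in methanol, diluted in 0.1 M phosphate buffer pH 7.4 with 0.45% SDS, and tested at 0.0009–256 μg/ml. Rifampin was dissolved in methanol, diluted in water, and tested at 0.00001–256 μg/ml. Control strain: C. difficile ATCC […]. Isolates were typed by HindIII REA.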

Clostridioides difficile [16] = assay: Antimicrobial activity against Clostridium difficile isolate 71 by agar dilution method; how it was run: as §3
Clostridioides difficile [17] = assay: Antimicrobial activity against Clostridium difficile isolate 10 by Etest
How it was run: (§4)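 Rifampin MIC by Etest strip on brucella blood agar, run per the strip maker's instructions. Isolates were HindIII REA-typed clinical C. difficile.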

Clostridioides difficile [18] = assay: Antimicrobial activity against Clostridium difficile isolate 14 by Etest; how it was run: as §4
Clostridioides difficile [19] = assay: Antimicrobial activity against Clostridium difficile isolate 15 by Etest; how it was run: as §4
Clostridioides difficile [20] = assay: Antimicrobial activity against Clostridium difficile isolate 16 by Etest; how it was run: as §4
Clostridioides difficile [21] = assay: Antimicrobial activity against rifaximin-resistant Clostridium difficile isolate 17 expressing RpoB H502N and I548M mutants by Etest
How it was run: (§5)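 Rifampin Etest on clinical C. difficile isolates typed by HindIII REA, run per the strip manufacturer's instructions on brucella blood agar, with the MIC read from the strip.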

Clostridioides difficile [22] = assay: Antimicrobial activity against Clostridium difficile isolate 19 by Etest; how it was run: as §4
Clostridioides difficile [23] = assay: Antimicrobial activity against Clostridium difficile isolate 20 by Etest; how it was run: as §4
Clostridioides difficile [24] = assay: Antimicrobial activity against rifaximin-resistant Clostridium difficile isolate 26 expressing RpoB R505K mutant by Etest; how it was run: as §5
Clostridioides difficile [25] = assay: Antimicrobial activity against Clostridium difficile isolate 30 by Etest; how it was run: as §4
Clostridioides difficile [26] = assay: Antimicrobial activity against Clostridium difficile isolate 31 by Etest; how it was run: as §4
Clostridioides difficile [27] = assay: Antimicrobial activity against Clostridium difficile isolate 32 by Etest; how it was run: as §4
Clostridioides difficile [28] = assay: Antimicrobial activity against Clostridium difficile isolate 34 by Etest; how it was run: as §4
Clostridioides difficile [29] = assay: Antimicrobial activity against Clostridium difficile isolate 38 by Etest; how it was run: as §4
Clostridioides difficile [30] = assay: Antimicrobial activity against Clostridium difficile isolate 48 by Etest
How it was run: (§6)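 Rifampin Etest strips were run on brucella blood agar following the manufacturer's instructions to give an MIC. Clinical isolates were typed by HindIII REA.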

Clostridioides difficile [31] = assay: Antimicrobial activity against Clostridium difficile isolate 49 by Etest; how it was run: as §6
Clostridioides difficile [32] = assay: Antimicrobial activity against rifaximin-resistant Clostridium difficile isolate 50 expressing RpoB R505K mutant by Etest; how it was run: as §5
Clostridioides difficile [33] = assay: Antimicrobial activity against Clostridium difficile isolate 51 by Etest; how it was run: as §6
Clostridioides difficile [34] = assay: Antimicrobial activity against Clostridium difficile isolate 57 by Etest; how it was run: as §6
Clostridioides difficile [35] = assay: Antimicrobial activity against Clostridium difficile isolate 58 by Etest; how it was run: as §6
Clostridioides difficile [36] = assay: Antimicrobial activity against rifaximin-resistant Clostridium difficile isolate 64 expressing RpoB H502R mutant by Etest; how it was run: as §5
Clostridioides difficile [37] = assay: Antimicrobial activity against Clostridium difficile isolate 72 by Etest
How it was run: (§7)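 Rifampin MIC by Etest on brucella blood agar, run per the strip manufacturer's instructions, against clinical isolates typed by HindIII REA.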

Clostridioides difficile [38] = assay: Antimicrobial activity against Clostridium difficile isolate 73 by Etest; how it was run: as §7
Clostridioides difficile [39] = assay: Antimicrobial activity against Clostridium difficile isolate 75 by Etest; how it was run: as §7
Clostridioides difficile [40] = assay: Antimicrobial activity against Clostridium difficile isolate 77 by Etest; how it was run: as §7
Clostridioides difficile [41] = assay: Antimicrobial activity against Clostridium difficile isolate 79 by Etest; how it was run: as §7
Clostridioides difficile [42] = assay: Antimicrobial activity against Clostridium difficile isolate 80 by Etest; how it was run: as §7
Clostridioides difficile [43] = assay: Antimicrobial activity against Clostridium difficile isolate 3 by agar dilution method; how it was run: as §1
Clostridioides difficile [44] = assay: Antimicrobial activity against Clostridium difficile isolate 8 by agar dilution method; how it was run: as §3
Clostridioides difficile [45] = assay: Antimicrobial activity against Clostridium difficile isolate 10 by agar dilution method; how it was run: as §1
Clostridioides difficile [46] = assay: Antimicrobial activity against Clostridium difficile isolate 11 by agar dilution method; how it was run: as §1
Clostridioides difficile [47] = assay: Antimicrobial activity against Clostridium difficile isolate 13 by agar dilution method; how it was run: as §1
Clostridioides difficile [48] = assay: Antimicrobial activity against Clostridium difficile isolate 16 by agar dilution method; how it was run: as §1
Clostridioides difficile [49] = assay: Antimicrobial activity against rifaximin-resistant Clostridium difficile isolate 18 expressing RpoB R505K mutant by agar dilution method
How it was run: as §1, with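 “MICs were found” for “MIC”, “by the” for “by”, “dilution method” for “dilution”, “with” for “plus”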

Clostridioides difficile [50] = assay: Antimicrobial activity against Clostridium difficile isolate 25 by agar dilution method; how it was run: as §1
Clostridioides difficile [51] = assay: Antimicrobial activity against Clostridium difficile isolate 28 by agar dilution method; how it was run: as §1
Clostridioides difficile [52] = assay: Antimicrobial activity against Clostridium difficile isolate 34 by agar dilution method; how it was run: as §1

Question: Which MIC (Clostridioides difficile [1]) does the source give for `CO[C@H]1/C=C/O[C@@]2(C)Oc3c(C)c(O)c4c(O)c(c(/C=N/N5CCN(C)CC5)c(O)c4c3C2=O)NC(=O)/C(C)=C\C=C\[C@H](C)[C@H](O)[C@@H](C)[C@@H](O)[C@@H](C)[C@H](OC(C)=O)[C@@H]1C` [RIFAMPIN] here?
Answer: 0.4 ng/mL (≈ 0.486 nM)

Question: What about the MIC (Clostridioides difficile [2]) of the same compound?
Answer: 0.4 ng/mL (≈ 0.486 nM)

Question: What about the MIC (Clostridioides difficile [3]) of the same compound?
Answer: 0.9 ng/mL (≈ 1.09 nM)

Question: What about the MIC (Clostridioides difficile [4]) of the same compound?
Answer: 0.9 ng/mL (≈ 1.09 nM)

Question: And the MIC (Clostridioides difficile [5])?
Answer: 0.4 ng/mL (≈ 0.486 nM)

Question: What about the MIC (Clostridioides difficile [6]) of the same compound?
Answer: 0.9 ng/mL (≈ 1.09 nM)

Question: And the MIC (Clostridioides difficile [7])?
Answer: 0.9 ng/mL (≈ 1.09 nM)

Question: What about the MIC (Clostridioides difficile [8]) of the same compound?
Answer: 0.9 ng/mL (≈ 1.09 nM)

Question: What about the MIC (Clostridioides difficile [9]) of the same compound?
Answer: 1.9 ng/mL (≈ 2.31 nM)

Question: What about the MIC (Clostridioides difficile [10]) of the same compound?
Answer: 0.9 ng/mL (≈ 1.09 nM)

Question: What about the MIC (Clostridioides difficile [11]) of the same compound?
Answer: 0.9 ng/mL (≈ 1.09 nM)

Question: And the MIC (Clostridioides difficile [12])?
Answer: 0.9 ng/mL (≈ 1.09 nM)

Question: And the MIC (Clostridioides difficile [13])?
Answer: 0.9 ng/mL (≈ 1.09 nM)

Question: And the MIC (Clostridioides difficile [14])?
Answer: > 256000 ng/mL

Question: What about the MIC (Clostridioides difficile [15]) of the same compound?
Answer: 0.06 ng/mL (≈ 0.0729 nM)

Question: What about the MIC (Clostridioides difficile [16]) of the same compound?
Answer: 0.06 ng/mL (≈ 0.0729 nM)

Question: And the MIC (Clostridioides difficile [17])?
Answer: 16 ng/mL (≈ 19.4 nM)

Question: And the MIC (Clostridioides difficile [18])?
Answer: < 2 ng/mL

Question: And the MIC (Clostridioides difficile [19])?
Answer: < 2 ng/mL

Question: And the MIC (Clostridioides difficile [20])?
Answer: < 2 ng/mL

Question: What about the MIC (Clostridioides difficile [21]) of the same compound?
Answer: > 32000 ng/mL

Question: And the MIC (Clostridioides difficile [22])?
Answer: < 2 ng/mL

Question: What about the MIC (Clostridioides difficile [23]) of the same compound?
Answer: < 2 ng/mL

Question: What about the MIC (Clostridioides difficile [24]) of the same compound?
Answer: > 32000 ng/mL

Question: And the MIC (Clostridioides difficile [25])?
Answer: < 2 ng/mL

Question: And the MIC (Clostridioides difficile [26])?
Answer: < 2 ng/mL

Question: What about the MIC (Clostridioides difficile [27]) of the same compound?
Answer: < 2 ng/mL

Question: And the MIC (Clostridioides difficile [28])?
Answer: 4 ng/mL (≈ 4.86 nM)

Question: And the MIC (Clostridioides difficile [29])?
Answer: < 2 ng/mL

Question: And the MIC (Clostridioides difficile [30])?
Answer: < 2 ng/mL

Question: What about the MIC (Clostridioides difficile [31]) of the same compound?
Answer: < 2 ng/mL

Question: And the MIC (Clostridioides difficile [32])?
Answer: > 32000 ng/mL

Question: What about the MIC (Clostridioides difficile [33]) of the same compound?
Answer: < 2 ng/mL

Question: And the MIC (Clostridioides difficile [34])?
Answer: < 2 ng/mL

Question: What about the MIC (Clostridioides difficile [35]) of the same compound?
Answer: < 2 ng/mL

Question: And the MIC (Clostridioides difficile [36])?
Answer: > 32000 ng/mL

Question: What about the MIC (Clostridioides difficile [37]) of the same compound?
Answer: < 2 ng/mL

Question: What about the MIC (Clostridioides difficile [38]) of the same compound?
Answer: < 2 ng/mL

Question: What about the MIC (Clostridioides difficile [39]) of the same compound?
Answer: < 2 ng/mL

Question: And the MIC (Clostridioides difficile [40])?
Answer: < 2 ng/mL

Question: And the MIC (Clostridioides difficile [41])?
Answer: < 2 ng/mL

Question: And the MIC (Clostridioides difficile [42])?
Answer: < 2 ng/mL

Question: And the MIC (Clostridioides difficile [43])?
Answer: 0.06 ng/mL (≈ 0.0729 nM)

Question: What about the MIC (Clostridioides difficile [44]) of the same compound?
Answer: 0.06 ng/mL (≈ 0.0729 nM)

Question: What about the MIC (Clostridioides difficile [45]) of the same compound?
Answer: 0.06 ng/mL (≈ 0.0729 nM)

Question: And the MIC (Clostridioides difficile [46])?
Answer: 0.06 ng/mL (≈ 0.0729 nM)

Question: What about the MIC (Clostridioides difficile [47]) of the same compound?
Answer: 0.09 ng/mL (≈ 0.109 nM)

Question: And the MIC (Clostridioides difficile [48])?
Answer: 0.9 ng/mL (≈ 1.09 nM)

Question: What about the MIC (Clostridioides difficile [49]) of the same compound?
Answer: 128000 ng/mL (≈ 156000 nM)

Question: And the MIC (Clostridioides difficile [50])?
Answer: 0.9 ng/mL (≈ 1.09 nM)

Question: What about the MIC (Clostridioides difficile [51]) of the same compound?
Answer: 0.9 ng/mL (≈ 1.09 nM)

Question: What about the MIC (Clostridioides difficile [52]) of the same compound?
Answer: 0.9 ng/mL (≈ 1.09 nM)
